This is a sample that favours compounds with a hit; in the whole collection about 3% have one here.
V-ATPase pH: yeast V-ATPase proton transport regulation by pHLuorin. S. cerevisiae, pHLuorin cytosolic pH fluorescence. response, % at 10 µM. actives 0.37% (n = 350,000); in the data active = response mostly above about 7.3%, no sharp cut-off; inactive = mostly below about 5.4%; also: actives read high
Yeast superoxide: caloric restriction mimetics inhibiting age-related superoxide in yeast. S. cerevisiae aged cells, superoxide DHE fluorescence; stronger effect = lower value. superoxide response (% of plate mean), % at 10 µM. actives 0.18% (n = 330,000);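 active = superoxide response under a set limit, about three screen SD below normal, cut at about 65% in these data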;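 also: yeast aged for seven days with compound at 30 °C before DHE staining; 100% = average MFI of all compound-treated wells on the plate with controls excluded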
AI-2 QS modul: modulators of Vibrio harveyi AI-2 quorum sensing system. Vibrio harveyi JMH597 AI-2 luminescence/OD600 ratio, 9 h; stronger effect = lower value; strain lacks LuxN and CqsS sensors; 0 = neutral-control median. activity change, % at 7.5 µM. actives 0.4% (n = 300,000). AID 2094; in the data active = activity change below about -75%, passing the limit was not always enough; inconclusive = no clear call, values can overlap the other calls;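 also: luminescence divided by OD600 gain over 9 h not by final OD600 alone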
HIF activator: HIF pathway transcriptional activation; activation, % at 7.5 µM (by protocol); U2OS HRE-luciferase reporter, luminescence; normalized: DMSO 0%, desferrioxamine 100%; actives 0.32% (n = 300,000);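 active = mean activation of at least 10% of the iron chelator positive control signal, with at least half of replicates also reaching 10%; inconclusive = mean and replicate majority disagree about reaching 10%; inactive = mean and most replicates under 10%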
T cruzi inh: blocks replication of Trypanosoma cruzi; T. cruzi beta-gal in NIH3T3, luminescence, 90 h; inhibition, % (no concentration beside the values); actives 1.4% (n = 300,000); AID 1885;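 active = mean inhibition across valid replicates above about 55%, limit read from the data; inconclusive = mean below that limit but half or more replicates reach it; inactive = mean below it, under half of replicates reach it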;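 also: signal also drops with host cell toxicity which is not excluded here; 0% = plate median of DMSO wells and 100% = zero luminescence signal; higher percent means less beta-gal luminescence so fewer parasites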
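System: NIH/3T3 fibroblasts plus reporter T. cruzi. Medium: DMEM plus 2% FBS. Probe or stimulus: 5000 reporter trypomastigotes per well. Compound: single 50 nL compound addition per well in DMSO. Incubation: co-culture of at least 90 h after 3 h attachment. Detection: GalScreen β-gal luminescence, detergent lysis, 60 min. Evaluation: parasite load inhibition, %.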
NRP1-CendR mod: alters CendR peptide binding to human NRP-1. actives 0.85% (n = 360,000). FAM-RPARPAR peptide binding to NRP-1, fluorescence polarization. inhibition, % at 25 µM. O14786;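 active = inhibition or corrected inhibition above about 18%, plus a signal ratio from 0.5 to 1.5, limit read from the data, passing the limit was not always enough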
Target sequence (O14786 whole entry, looked up): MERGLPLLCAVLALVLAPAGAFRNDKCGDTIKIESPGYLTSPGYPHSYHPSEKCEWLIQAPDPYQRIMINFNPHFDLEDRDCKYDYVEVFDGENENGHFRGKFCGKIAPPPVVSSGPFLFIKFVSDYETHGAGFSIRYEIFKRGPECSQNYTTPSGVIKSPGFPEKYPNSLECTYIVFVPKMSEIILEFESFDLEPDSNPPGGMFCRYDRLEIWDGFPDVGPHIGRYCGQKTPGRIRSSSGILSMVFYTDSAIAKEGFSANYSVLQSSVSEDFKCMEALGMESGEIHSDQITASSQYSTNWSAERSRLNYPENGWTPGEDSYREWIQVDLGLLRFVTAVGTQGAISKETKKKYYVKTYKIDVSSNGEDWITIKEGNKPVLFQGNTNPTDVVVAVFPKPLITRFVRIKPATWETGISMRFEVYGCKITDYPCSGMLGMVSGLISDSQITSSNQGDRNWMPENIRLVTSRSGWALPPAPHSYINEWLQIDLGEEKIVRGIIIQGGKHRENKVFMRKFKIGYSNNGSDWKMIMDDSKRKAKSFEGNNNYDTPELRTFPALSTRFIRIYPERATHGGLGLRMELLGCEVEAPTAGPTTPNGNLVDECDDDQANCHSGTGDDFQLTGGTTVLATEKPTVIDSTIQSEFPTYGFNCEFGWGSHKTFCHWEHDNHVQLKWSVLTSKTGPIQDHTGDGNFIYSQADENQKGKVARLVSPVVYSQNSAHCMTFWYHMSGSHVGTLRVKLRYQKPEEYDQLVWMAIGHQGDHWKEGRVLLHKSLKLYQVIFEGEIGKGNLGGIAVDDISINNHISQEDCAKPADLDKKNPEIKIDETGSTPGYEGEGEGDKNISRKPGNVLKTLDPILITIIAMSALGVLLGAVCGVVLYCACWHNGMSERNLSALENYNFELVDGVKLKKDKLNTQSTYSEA
Active calls of the source: *; ? = inconclusive; / = not tested or not shown.

SMILES	V-ATPase pH	Yeast superoxide	AI-2 QS modul	HIF activator	T cruzi inh	NRP1-CendR mod
Cc1cc(Br)c2c(c1)/C(=C/C(=O)c1cccs1)C(=O)N2	2.5	93.1	16.0	-0.2	58.4*	5.3
CCOc1ccc(N=c2cc(-c3ccc(OC)cc3)oc3ccccc23)cc1	-5.0	99.7	15.2	1.1	57.4*	5.9
Nc1nc(CCl)nc(Nc2cccc3ccccc23)n1	-0.9	94.0	28.5	-0.4	69.7*	-8.4
CNS(=O)(=O)c1cccc(C(=O)OCc2csc(-c3ccccc3)n2)c1	1.8	115.8	-1.8	/	-4.2	5.0
CCN(CC)S(=O)(=O)c1ccc(N2CCOCC2)c(NC(=O)c2ccc3ccccc3c2)c1	4.9	112.0	18.8	-0.2	27.2	2.1
Clc1ccc(SCc2cc(N3CCOCC3)nc(-c3ccccn3)n2)cc1	1.2	103.8	29.1	-0.2	60.4*	-3.0
COc1ccccc1CCNC(=O)C1CCC(=O)N(Cc2ccccc2OC)C1 (stereo unspecified)	-4.7	94.3	36.3	0.2	8.3	-11.2
CC(C)(C)OC(=O)NCc1ccc(CNC(=O)c2nc[nH]c2C(=O)N2CCc3ccccc3C2)cc1	0.9	98.8	/	/	/	34.7*
COc1ccc(C)cc1N=Nc1ccc(O)c2ncccc12	4.2	/	33.1	4.3	?	10.5
Cc1ccc(CN2CCC(Oc3cccc(C(=O)N(C)CCN(C)C)c3)CC2)cc1C	-0.2	89.2	22.1	-5.6	57.4*	1.2
COc1ccc(C)cc1NC(=O)c1cccc(C(=O)Nc2cc(C)ccc2OC)c1	3.3	101.0	16.6	1.0	6.4	33.0*
Cc1c(C)n2c(SCC(=O)N3CCC(C)CC3)nnc2[nH]c1=O	-3.1	109.6	17.3	-0.3	-5.2	23.9*
COc1cc(/C=C(\C#N)C(=O)NCCc2ccccc2)cc(OC)c1O	1.2	94.7	36.5	-0.4	-5.8	-149.0
Cc1nc(C(=O)NC2CCOCC2)sc1C1(C)CC(c2ccccc2)=NO1 (stereo unspecified)	0.1	97.8	30.9	0.0	-14.2	14.8
O=C(O)CCCC(=O)N1CCc2cc(S(=O)(=O)N3CCc4ccccc43)ccc21	10.8	134.6	14.0	0.0	6.0	30.3*
CCOc1ccc(C2CC(c3ccc(CC)cc3)n3nc(N)nc3N2)cc1 (stereo unspecified)	-0.9	106.5	20.3	0.1	-3.4	43.5*
CCCN1CCC(N(C)CCc2ccc(OC)c(OC)c2)CC1	-3.8	97.9	2.9	0.0	56.1*	-15.0
O=C(CN(Cc1ccccc1)S(=O)(=O)c1cccc(C(F)(F)F)c1)NC1CCCCC1	0.3	110.9	24.7	0.1	11.4	8.7
Nc1nc(Nc2cccc3ccccc23)nc(C2CCCC2=O)n1 (stereo unspecified)	/	102.8	6.5	-0.1	4.7	/
CC(C)(C)C(=O)NCCn1ccc2ccccc21	3.9	101.4	14.2	0.1	10.8	1.1
CN1CCN(CC(=O)c2ccccc2F)CC1	0.1	100.8	-0.9	0.2	-8.9	17.3*
NC(N)=N/N=C/c1ccc(Br)cc1	3.0	98.8	13.4	-0.2	66.6*	-4.3
CC1(C)CC(=O)C(CC2C(=O)CC(C)(C)CC2=O)C(=O)C1	-0.4	84.8	16.2	54.4*	3.7	2.1
Cc1[nH]n(C(C)(C)C)c(=O)c1Sc1ccc(Cl)cc1	-1.8	101.4	22.6	-0.4	61.0*	1.3
CC(C)CCn1nc(C(=O)OCC(=O)NC(C)c2ccccc2)c2ccccc2c1=O (stereo unspecified)	1.3	/	/	/	/	-0.3
SMILES	V-ATPase pH	Yeast superoxide	AI-2 QS modul	HIF activator	T cruzi inh	NRP1-CendR mod
CCCC(=O)N1CCN(c2nc3ccccc3s2)CC1	-3.2	74.3	10.3	0.2	-4.2	-1.9
O=C(Cc1ccccc1)n1nc(-c2ccco2)nc1SCc1ccccc1	-3.1	96.6	-24.5	1.0	-17.8	-89.0
CN(C)S(=O)(=O)c1ccc(N2CCOCC2)c(C(=O)NCc2ccc3c(c2)OCO3)c1	-1.9	61.8*	/	/	/	0.5
O=C(Nc1ccc(S(=O)(=O)Nc2ccccc2)cc1)C1CC1	-2.3	84.8	14.5	-0.1	0.6	14.0
CN1CCN(c2ccc(S(=O)(=O)N3CCCCC3)cc2NC(=O)COc2ccc([N+](=O)[O-])cc2)CC1	-2.7	99.2	15.5	0.3	58.1*	13.0
COCCCn1c(=N)c(C(N)=S)cc2c(=O)n3cccc(C)c3nc21	-26.0	104.9	9.0	0.8	68.0*	-2.6
O=C(c1cccc(S(=O)(=O)N2CCCC2)c1)N1CCN(c2ccccc2F)CC1	-8.7	103.5	5.2	-0.4	-0.9	8.3
CC(C)Cc1ccc(C(C)C(=O)Nc2ccc(O)cc2)cc1 (stereo unspecified)	-1.8	100.2	30.8	0.0	13.9	38.0*
COc1ccc(Cl)cc1NC(=O)CN1CCN(S(=O)(=O)N2CCOCC2)CC1	-1.6	111.2	30.3	0.1	7.4	7.3
CC(OC(=O)COc1cccc2c1OC(C)(C)C2)C(=O)Nc1ccc(S(N)(=O)=O)cc1 (stereo unspecified)	4.8	101.3	6.1	-0.2	-3.0	0.1
Cc1cc(C)c(NC(=O)CNC(=O)c2ccc3c(=O)n4c(nc3c2)CCC4)c(C)c1	-0.3	106.0	/	/	/	0.3
COc1ccc(CN2CCC(N(CCc3ccccc3)Cc3ccccc3)CC2)c(OC)c1	-0.9	77.3	14.0	-0.7	60.5*	4.1
Fc1ccccc1CSc1ncnc2sc3c(c12)CCCC3	0.2	101.3	28.5	-0.1	17.7	-1.9
O=C(NCc1ccc2c(c1)OCO2)c1cc2n(n1)C(C(F)(F)F)CC(c1ccc3c(c1)OCO3)N2 (stereo unspecified)	3.1	94.8	/	-0.5	16.6	7.2
CCc1sc(C(C2C(=O)CC(C)(C)CC2=O)C2C(=O)CC(C)(C)CC2=O)cc1[N+](=O)[O-]	8.1*	119.3	43.7	0.1	-12.9	2.3
COc1cc(OC)c(C(=O)OCC(=O)Nc2cc(C)on2)cc1OC	1.2	107.5	7.6	0.0	3.7	35.9*
COc1ccc(S(=O)(=O)N(C)Cc2ccc3c(c2)OCCO3)cc1	2.1	82.6	/	/	/	9.0
C=CCn1c(SCC(=O)NC2CCCC2)nc2sc(C)cc2c1=O	13.1	104.7	32.0	-0.4	2.9	-5.8
